Results reported in ChEMBL document CHEMBL1156597, “Structure-activity relationship of kahalalide F synthetic analogues” (J Med Chem, 2008).

Columns and labels:
Format in all cases: functional, cell-based
[1] = test system: DU-145; assay: Cytotoxicity against human DU145 cells after 48 hrs by SRB assay
In short: (§1)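 Cells grown in RPMI 1640 with 10% FBS and penicillin/streptomycin at 37 °C and 5% CO₂, trypsinized, then seeded at 5 × 10³/well. After 18 h drug-free attachment, samples in DMSO/EtOH/PBS (0.5:0.5:99) were added for 48 h continuous exposure. Cells were fixed with cold TCA (1 h, 4 °C) and stained with SRB (10 min). Tris-solubilized stain read at 490 nm. Triplicate wells, mean ± SD; GI₅₀ derived.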

[2] = test system: SK-MEL-28; assay: Cytotoxicity against human SK-MEL-28 cells after 48 hrs by SRB assay; in short: as §1
[3] = test system: A549; assay: Cytotoxicity against human A549 cells after 48 hrs by SRB assay; conditions: for LC50 / TGI / GI50: Homo sapiens, A549, 48 h; for GI50: read-out: GI50; in short: as §1
[4] = test system: HT-29; assay: Cytotoxicity against human HT29 cells after 48 hrs by SRB assay; conditions: for CC50 / GI50 / TGI: Homo sapiens, HT-29, 48 h; for CC50: read-out: LC50 (the source's name); in short: as §1

## C/C=C1\NC(=O)[C@H](Cc2ccccc2)NC(=O)[C@@H](C(C)C)NC(=O)[C@@H]([C@H](C)CC)NC(=O)[C@H](NC(=O)[C@H](NC(=O)[C@H](CCCN)NC(=O)[C@H]2CCCN2C(=O)[C@H](NC(=O)[C@@H](NC(=O)[C@@H](NC(=O)[C@H](NC(=O)CCCO)C(C)C)[C@@H](C)O)C(C)C)C(C)C)[C@H](C)CC)[C@H](C)OC(=O)[C@H](C(C)C)NC1=O
[1]
  Activity: 6.89 ×10⁻⁶ M
[2]
  Activity: 6.89 ×10⁻⁶ M
[3]
  Activity: 6.89 ×10⁻⁶ M
[4]
  Activity: 6.89 ×10⁻⁶ M

## C/C=C1\NC(=O)[C@H](Cc2ccccc2)NC(=O)[C@@H](C(C)C)NC(=O)[C@@H]([C@H](C)CC)NC(=O)[C@H](NC(=O)[C@H](NC(=O)[C@H](NC(=O)CCCC(C)C)C(C)C)[C@H](C)CC)[C@H](C)OC(=O)[C@H](C(C)C)NC1=O
[3]
  LC50: 14.8 µM
[4]
  CC50: 40 µM

## C/C=C1\NC(=O)[C@H](Cc2ccccc2)NC(=O)[C@@H](C(C)C)NC(=O)[C@@H]([C@H](C)CC)NC(=O)[C@H](NC(=O)[C@H](NC(=O)[C@H](CCCN)NC(=O)[C@H]2CCCN2C(=O)[C@H](NC(=O)[C@@H](NC(=O)[C@@H](NC(=O)[C@H](NC(=O)CCC(C)C)C(C)C)[C@@H](C)O)C(C)C)C(C)C)[C@H](C)CC)[C@H](C)OC(=O)[C@H](C(C)C)NC1=O
[1]
  Activity: 3.42 ×10⁻⁷ M
[2]
  Activity: 3.42 ×10⁻⁶ M
[3]
  Activity: 3.42 ×10⁻⁷ M
[4]
  Activity: 3.42 ×10⁻⁷ M

## C/C=C1\NC(=O)[C@H](Cc2ccccc2)NC(=O)[C@@H](C(C)C)NC(=O)[C@@H]([C@H](C)CC)NC(=O)[C@H](NC(=O)[C@H](NC(=O)[C@H](CCCN)NC(=O)[C@H]2CCCN2C(=O)[C@H](NC(=O)[C@@H](NC(=O)[C@@H](NC(=O)[C@H](NC(=O)CC(C)(C)C)C(C)C)[C@@H](C)O)C(C)C)C(C)C)[C@H](C)CC)[C@H](C)OC(=O)[C@H](C(C)C)NC1=O
[1]
  Activity: 3.42 ×10⁻⁷ M
[2]
  Activity: 3.42 ×10⁻⁶ M
[3]
  Activity: 1.71 ×10⁻⁶ M
[4]
  Activity: 3.42 ×10⁻⁷ M

## C/C=C1\NC(=O)[C@H](Cc2ccccc2)NC(=O)[C@@H](C(C)C)NC(=O)[C@@H]([C@H](C)CC)NC(=O)[C@H](NC(=O)[C@H](NC(=O)[C@H](CCCN)NC(=O)[C@H]2CCCN2C(=O)[C@H](NC(=O)[C@@H](NC(=O)[C@@H](NC(=O)[C@H](NC(=O)CCCOC(C)=O)C(C)C)[C@@H](C)O)C(C)C)C(C)C)[C@H](C)CC)[C@H](C)OC(=O)[C@H](C(C)C)NC1=O
[1]
  Activity: 6.7 ×10⁻⁶ M
[2]
  Activity: 6.7 ×10⁻⁶ M
[3]
  Activity: 6.7 ×10⁻⁶ M
[4]
  Activity: 6.7 ×10⁻⁶ M

## C/C=C1\NC(=O)[C@H](Cc2ccccc2)NC(=O)[C@@H](C(C)C)NC(=O)[C@@H]([C@H](C)CC)NC(=O)[C@H](NC(=O)[C@H](NC(=O)[C@H](CCCN)NC(=O)[C@H]2CCCN2C(=O)[C@H](NC(=O)[C@@H](NC(=O)[C@@H](NC(=O)[C@H](NC(C)=O)C(C)C)[C@@H](C)O)C(C)C)C(C)C)[C@H](C)CC)[C@H](C)OC(=O)[C@H](C(C)C)NC1=O
[1]
  Activity: 7.11 ×10⁻⁶ M
[2]
  Activity: 7.11 ×10⁻⁶ M
[3]
  Activity: 7.11 ×10⁻⁶ M
[4]
  Activity: 7.11 ×10⁻⁶ M

## C/C=C1\NC(=O)[C@H](Cc2ccccc2)NC(=O)[C@@H](C(C)C)NC(=O)[C@@H]([C@H](C)CC)NC(=O)[C@H](NC(=O)[C@H](NC(=O)[C@H](CCCN)NC(=O)[C@H]2CCCN2C(=O)[C@H](NC(=O)[C@@H](NC(=O)[C@@H](NC(=O)[C@H](NC(=O)CCC)C(C)C)[C@@H](C)O)C(C)C)C(C)C)[C@H](C)CC)[C@H](C)OC(=O)[C@H](C(C)C)NC1=O
[1]
  Activity: 1.74 ×10⁻⁶ M
[2]
  Activity: 3.48 ×10⁻⁶ M
[3]
  Activity: 3.48 ×10⁻⁶ M
[4]
  Activity: 1.74 ×10⁻⁶ M

## C/C=C1\NC(=O)[C@H](Cc2ccccc2)NC(=O)[C@@H](C(C)C)NC(=O)[C@@H]([C@H](C)CC)NC(=O)[C@H](NC(=O)[C@H](NC(=O)[C@H](CCCN)NC(=O)[C@H]2CCCN2C(=O)[C@H](NC(=O)[C@@H](NC(=O)[C@@H](NC(=O)[C@H](NC(=O)c2ccc3c(c2)OCO3)C(C)C)[C@@H](C)O)C(C)C)C(C)C)[C@H](C)CC)[C@H](C)OC(=O)[C@H](C(C)C)NC1=O
[3]
  LC50: 1.33 µM
  TGI: 1.04 µM
  GI50: 0.64 µM
[4]
  GI50: 0.413 µM
  TGI: 0.514 µM
  CC50: 0.409 µM

## C/C=C1\NC(=O)[C@H](Cc2ccccc2)NC(=O)[C@@H](C(C)C)NC(=O)[C@@H]([C@H](C)CC)NC(=O)[C@H](NC(=O)[C@H](NC(=O)[C@H](CCCN)NC(=O)[C@H]2CCCN2C(=O)[C@H](NC(=O)[C@@H](NC(=O)[C@@H](NC(=O)[C@H](NC(=O)/C=C/C=C/C)C(C)C)[C@@H](C)O)C(C)C)C(C)C)[C@H](C)CC)[C@H](C)OC(=O)[C@H](C(C)C)NC1=O
[1]
  Activity: 6.85 ×10⁻⁶ M
[2]
  Activity: 6.85 ×10⁻⁶ M
[3]
  Activity: 3.43 ×10⁻⁶ M
[4]
  Activity: 6.85 ×10⁻⁷ M

## C/C=C1\NC(=O)[C@H](Cc2ccccc2)NC(=O)[C@@H](C(C)C)NC(=O)[C@@H]([C@H](C)CC)NC(=O)[C@H](NC(=O)[C@H](NC(=O)[C@H](NC(=O)[C@@H](NC(=O)[C@@H](NC(=O)[C@H](NC(=O)CCCC(C)C)C(C)C)[C@@H](C)O)C(C)C)C(C)C)[C@H](C)CC)[C@H](C)OC(=O)[C@H](C(C)C)NC1=O
[3]
  LC50: 11.3 µM
  TGI: 20.8 µM
  GI50: 23 µM
[4]
  GI50: 9.89 µM
  TGI: 61.6 µM
  CC50: 30.6 µM

## C/C=C1\NC(=O)[C@H](Cc2ccccc2)NC(=O)[C@@H](C(C)C)NC(=O)[C@@H]([C@H](C)CC)NC(=O)[C@H](NC(=O)[C@H](NC(=O)[C@H](CCCN)NC(=O)[C@H]2CCCN2C(=O)[C@H](NC(=O)[C@@H](NC(=O)[C@@H](NC(=O)[C@H](NC(=O)[C@H](NC(=O)C(C)C)[C@H](C)CC)C(C)C)[C@@H](C)O)C(C)C)C(C)C)[C@H](C)CC)[C@H](C)OC(=O)[C@H](C(C)C)NC1=O
[1]
  Activity: 6.46 ×10⁻⁶ M
[2]
  Activity: 6.46 ×10⁻⁶ M
[3]
  Activity: 6.46 ×10⁻⁶ M
[4]
  Activity: 6.46 ×10⁻⁶ M

## C/C=C1\NC(=O)[C@H](Cc2ccccc2)NC(=O)[C@@H](C(C)C)NC(=O)[C@@H]([C@H](C)CC)NC(=O)[C@H](NC(=O)[C@H](NC(=O)[C@H](CCCN)NC(=O)[C@H]2CCCN2C(=O)[C@H](NC(=O)[C@@H](NC(=O)[C@@H](NC(=O)[C@H](NC(=O)CCCOC(=O)CCOC(C)=O)C(C)C)[C@@H](C)O)C(C)C)C(C)C)[C@H](C)CC)[C@H](C)OC(=O)[C@H](C(C)C)NC1=O
[1]
  Activity: 6.33 ×10⁻⁷ M
[2]
  Activity: 6.33 ×10⁻⁷ M
[3]
  Activity: 6.33 ×10⁻⁷ M
[4]
  Activity: 6.33 ×10⁻⁷ M

## C/C=C1\NC(=O)[C@H](Cc2ccccc2)NC(=O)[C@@H](C(C)C)NC(=O)[C@@H]([C@H](C)CC)NC(=O)[C@H](NC(=O)[C@H](NC(=O)[C@H](CCCN)NC(=O)[C@H]2CCCN2C(=O)[C@H](NC(=O)[C@@H](NC(=O)[C@@H](NC(=O)[C@H](NC(=O)C(F)(F)F)C(C)C)[C@@H](C)O)C(C)C)C(C)C)[C@H](C)CC)[C@H](C)OC(=O)[C@H](C(C)C)NC1=O
[1]
  Activity: 3.42 ×10⁻⁶ M
[2]
  Activity: 6.84 ×10⁻⁶ M
[3]
  Activity: 6.84 ×10⁻⁶ M
[4]
  Activity: 3.42 ×10⁻⁶ M
